M5 antag – antagonists of human muscarinic M5 receptor (CHRM5). inhibition, % at 3 µM. CHO-hM5 cells, Fluo-8 calcium fluorescence, ACh EC80. P08912. AID 624040. hit rate 0.59% among 360,000;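 active = inhibition above a per-plate cutoff, the mean of that plate's test compounds plus 3 SD, cut at about 27% in these data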;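 note: 0% = acetylcholine EC80 with DMSO and 100% = DMSO without agonist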
Target sequence (P08912 whole entry, looked up): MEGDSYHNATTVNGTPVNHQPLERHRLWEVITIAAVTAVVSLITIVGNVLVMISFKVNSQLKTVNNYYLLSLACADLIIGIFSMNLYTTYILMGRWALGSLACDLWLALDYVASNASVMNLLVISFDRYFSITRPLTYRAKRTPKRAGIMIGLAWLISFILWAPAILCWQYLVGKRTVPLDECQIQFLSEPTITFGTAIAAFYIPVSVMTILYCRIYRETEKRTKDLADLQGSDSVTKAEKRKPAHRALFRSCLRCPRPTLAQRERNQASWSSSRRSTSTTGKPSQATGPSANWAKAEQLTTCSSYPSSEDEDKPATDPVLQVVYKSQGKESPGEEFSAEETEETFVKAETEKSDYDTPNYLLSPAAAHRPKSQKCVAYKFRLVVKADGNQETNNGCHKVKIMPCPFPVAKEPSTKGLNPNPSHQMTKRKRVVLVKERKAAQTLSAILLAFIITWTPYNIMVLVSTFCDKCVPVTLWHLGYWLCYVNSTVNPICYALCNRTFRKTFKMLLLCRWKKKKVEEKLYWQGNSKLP
CHO-K1 Ca PAM – nonselective activator or artifact in parental CHO-K1 calcium assay; ATP EC20, Fluo-8 calcium fluorescence; 0% at ATP EC20, 100% at ATP max; activation, % at 3 µM; hit rate 0.02% among 360,000; AID 602247;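 active = activation above the run cutoff, the mean activation of all test compounds plus 3 SD, cut at about 40% in these data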;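 note: peak over basal fluorescence ratio in a 140 s read after ATP addition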
CHO-K1 Ca antag – counter-screen for M1 antagonists: effect in parental CHO-K1 cells | ATP-induced calcium, Fluo-8 fluorescence | inhibition, % at 3 µM | hit rate 0.6% among 360,000;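 active = inhibition above a per-plate cutoff, the plate's mean sample inhibition plus 3 SD, cut at about 24% in these data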;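 note: 0% = DMSO plus EC80 ATP and 100% = DMSO alone without ATP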
CHRM5 agonist – agonists of human muscarinic M5 receptor (CHRM5) | P08912 | CHO-K1 hM5 cells, Fluo-8 calcium fluorescence; 0% DMSO wells, 100% maximal acetylcholine response | activation, % at 3 µM | hit rate 0.19% among 360,000 | AID 624037;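 active = activation above the run's mean over test compounds plus 3 SD, cut at about 23% in these data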;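 note: signal is peak over basal fluorescence ratio across the kinetic read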
M5 PAM – positive allosteric modulators of human muscarinic M5 receptor; activation, % at 3 µM; P08912; CHO-K1 hM5, Fluo-8 calcium, ACh EC20 PAM; 0% = ACh EC20, 100% = ACh EC100; hit rate 0.3% among 360,000;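 active = activation above the run cutoff, the mean activation of all test compounds plus 3 SD, cut at about 18% in these data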
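system = human M5 receptor in CHO-K1 cells | reagent = EC20 acetylcholine as agonist stimulus | compound dosing = single-point, 3 µM nominal | incubation = Fluo-8 loading 80 min at 37 °C plus 30 min room temperature | detection = Fluo-8 calcium dye fluorescence, kinetic read | benchmarks = low control EC20 acetylcholine (0%), high control EC100 acetylcholine (100%)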
CHO-K1 Ca ag – nonselective activator or artifact in parental CHO-K1 cells; Fluo-8 calcium fluorescence; scaled to maximal ATP response, vehicle zero; activation, % at 3 µM; hit rate 0.48% among 360,000; AID 602248; in the data active = activation above about 15%;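 note: untransfected CHO-K1 host cells lacking M1 receptor as counterscreen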
* hit, by the source's call; ! = not confirmed by another sample. Hits are enriched below; roughly 1.7% of the tested compounds scored in any of these assays.

For COC(=O)c1sccc1NC(=O)Nc1ccccc1OC the results were M5 antag -1.8, CHO-K1 Ca PAM -11.5, CHO-K1 Ca antag -9.7, CHRM5 agonist -5.0, M5 PAM -1.6 and CHO-K1 Ca ag 0.9.
Cc1[nH]n(-c2ccc(Cl)cc2)c(=O)c1C(=O)c1ccccc1 was read as M5 antag -2.5, CHO-K1 Ca PAM 8.3, CHO-K1 Ca antag 2.5, CHRM5 agonist -0.8, M5 PAM -1.6 and CHO-K1 Ca ag 0.3.
CCOC(=O)C1=C(COC(=O)COc2ccc(C(=O)CC)cc2)NC(=O)NC1C (stereo unspecified) was read as M5 antag 14.4, CHO-K1 Ca PAM -11.3, CHO-K1 Ca antag 11.7, CHRM5 agonist 5.9, M5 PAM -22.2 and CHO-K1 Ca ag 16.6*.
`COCCNc1nc(SC)nc2sc3c(c12)CCN(C)C3` gave M5 antag 14.6, CHO-K1 Ca PAM 9.7, CHO-K1 Ca antag -11.9, CHRM5 agonist -7.1, M5 PAM -4.6 and CHO-K1 Ca ag 0.2.
For COc1cccc(NS(=O)(=O)c2c(C)cc(C)cc2C)c1 the results were M5 antag -0.7, CHO-K1 Ca PAM 16.6, CHO-K1 Ca antag -22.3, CHRM5 agonist -3.0, M5 PAM -2.7 and CHO-K1 Ca ag 2.6.
`Cc1ccc(S(=O)(=O)N(C)c2ccc(OCC(=O)OCc3nnc(-c4ccccc4)o3)cc2)cc1` gave M5 antag 11.2, CHO-K1 Ca PAM 21.3, CHO-K1 Ca antag -11.6, CHRM5 agonist -1.5, M5 PAM -3.4 and CHO-K1 Ca ag 0.6.
`CCCn1cc(NC(=O)C2CC(c3cccc(Br)c3)=NO2)cn1` (stereo unspecified) gave M5 antag -1.1, CHO-K1 Ca PAM 14.3, CHO-K1 Ca antag -8.2, CHRM5 agonist 5.2, M5 PAM -10.2 and CHO-K1 Ca ag 3.7.
For CN1C(=O)c2ccccc2Sc2ccc(NC(=O)NC3CC3)cc21 the results were M5 antag 16.5, CHO-K1 Ca PAM 8.9, CHO-K1 Ca antag 0.0, CHRM5 agonist 2.7, M5 PAM 37.9* and CHO-K1 Ca ag 1.0.
For CCOC(=O)c1c(C)[nH]c(C(=O)OCC(=O)Nc2sccc2C(N)=O)c1C the results were M5 antag 6.0, CHO-K1 Ca PAM -4.2, CHO-K1 Ca antag 5.5, CHRM5 agonist 0.1, M5 PAM -20.1 and CHO-K1 Ca ag 17.4*.
For CCN1CCN(Cc2ccc(NC(=O)c3ccc(C)c(NC(=O)c4c[nH]c5cc(C(F)(F)F)ccc5c4=O)c3)cc2C(F)(F)F)CC1 the results were M5 antag 14.6, CHO-K1 Ca PAM -15.8, CHO-K1 Ca antag 25.5*!, CHRM5 agonist -3.3, M5 PAM -4.9 and CHO-K1 Ca ag 0.1.
For Cc1ccc(C(=O)C2CCOC(C)(C)C2)cc1 (stereo unspecified) the results were M5 antag -3.4, CHO-K1 Ca PAM 6.9, CHO-K1 Ca antag -0.8, CHRM5 agonist -2.8, M5 PAM 0.0 and CHO-K1 Ca ag 0.1.
`c1cc2c(cc1Nc1nc(-c3ccc4c(c3)OCO4)cs1)OCCO2` gave M5 antag 5.2, CHO-K1 Ca PAM -0.7, CHO-K1 Ca antag 26.4*, CHRM5 agonist 3.3, M5 PAM -0.8 and CHO-K1 Ca ag 0.4.
For CC1(O)c2ccccc2C(=O)N1Cc1ccccc1 (stereo unspecified) the results were M5 antag -6.5, CHO-K1 Ca PAM -6.0, CHO-K1 Ca antag 27.1*, CHRM5 agonist -3.4, M5 PAM 4.9 and CHO-K1 Ca ag -0.6.
Screening CN(c1ccccc1)S(=O)(=O)c1cccc(C(=O)NC2CCCCC2)c1 returned M5 antag -1.6, CHO-K1 Ca PAM 22.2, CHO-K1 Ca antag -9.2, CHRM5 agonist -1.8, M5 PAM 0.8 and CHO-K1 Ca ag 1.0.
CCN(C1CCCCC1)S(=O)(=O)c1ccc(S(=O)(=O)NCCc2ccncc2)cc1 was read as M5 antag -0.6, CHO-K1 Ca PAM 19.3, CHO-K1 Ca antag -9.0, CHRM5 agonist 0.9, M5 PAM -9.9 and CHO-K1 Ca ag 4.5.
Screening COc1cccc(OCc2cc(C(=O)N3CCC(c4ccncc4)CC3)no2)c1 returned M5 antag 7.1, CHO-K1 Ca PAM -10.8, CHO-K1 Ca antag 19.2, CHRM5 agonist 5.0, M5 PAM -14.1 and CHO-K1 Ca ag 11.7.
`Cc1cccc(C(=O)NCC(=O)N2CCN(S(=O)(=O)/C=C/c3ccccc3)CC2)c1` gave M5 antag -3.1, CHO-K1 Ca PAM -3.2, CHO-K1 Ca antag -18.0, CHRM5 agonist -2.2, M5 PAM 11.6 and CHO-K1 Ca ag -1.1.
Screening COc1ccc(S(=O)(=O)NNC(=O)c2ccccc2-n2cccc2)cc1 returned M5 antag 5.6, CHO-K1 Ca PAM 5.1, CHO-K1 Ca antag 3.2, CHRM5 agonist -2.5, M5 PAM -5.0 and CHO-K1 Ca ag 0.1.
For COc1ccc(C(=O)Nc2ccc3c(c2)Cc2ccccc2-3)cc1 the results were M5 antag 3.0, CHO-K1 Ca PAM -5.7, CHO-K1 Ca antag 24.1*, CHRM5 agonist 1.8, M5 PAM -1.0 and CHO-K1 Ca ag 0.0.
CCOc1ccc(S(=O)(=O)n2cc(F)c(=O)[nH]c2=O)cc1 was read as M5 antag 12.3, CHO-K1 Ca PAM -10.2, CHO-K1 Ca antag 23.8*, CHRM5 agonist 4.0, M5 PAM -11.0 and CHO-K1 Ca ag 4.8.
`S=C(NCc1ccncc1)Nc1ccc(Cl)c(Cl)c1` gave M5 antag 18.8, CHO-K1 Ca PAM 3.8, CHO-K1 Ca antag 7.2, CHRM5 agonist 12.6, M5 PAM -13.4 and CHO-K1 Ca ag 12.3.
`COc1cccc(-c2c(C(=O)N/N=C/c3ccco3)nnn2-c2nonc2N)c1` gave M5 antag 2.7, CHO-K1 Ca PAM -0.3, CHO-K1 Ca antag -5.3, CHRM5 agonist 16.6, M5 PAM 4.0 and CHO-K1 Ca ag 15.7*.
O=C(C1CCN(Cc2ccc(Cl)cc2)CC1)N1CCN(C(c2ccccc2)c2ccccc2)CC1 was read as M5 antag 43.7*, CHO-K1 Ca PAM -4.4, CHO-K1 Ca antag -2.2, CHRM5 agonist -8.2, M5 PAM -19.1 and CHO-K1 Ca ag 0.8.
`CC(C)(C)Nc1nc2nonc2nc1NC(C)(C)C` gave M5 antag 25.6, CHO-K1 Ca PAM 12.2, CHO-K1 Ca antag -0.6, CHRM5 agonist 5.5, M5 PAM -11.5 and CHO-K1 Ca ag 15.7*.
`Cc1ccc(S(=O)(=O)Nc2cc(Cl)c(O)cc2C)cc1` gave M5 antag 13.3, CHO-K1 Ca PAM 10.5, CHO-K1 Ca antag -1.7, CHRM5 agonist 5.2, M5 PAM -2.1 and CHO-K1 Ca ag 4.1.
Cc1c(C(C)C)c(=O)n(-c2ccc(S(=O)(=O)NCc3ccccc3)cc2)n1C was read as M5 antag 20.3, CHO-K1 Ca PAM -11.5, CHO-K1 Ca antag 24.5*, CHRM5 agonist 2.8, M5 PAM -11.9 and CHO-K1 Ca ag 8.4.
CCN(CC(=O)Nc1ccccc1OC)C(=O)c1ccc(N(C)S(=O)(=O)c2ccc(C)cc2)cc1 was read as M5 antag 97.8*, CHO-K1 Ca PAM -14.8, CHO-K1 Ca antag 0.6, CHRM5 agonist -7.9, M5 PAM -29.6 and CHO-K1 Ca ag 7.7.

Compound activity (PubChem)
